ChEMBL document CHEMBL4270573, “Novel nicotinoyl pyrazoline derivates bearing N-methyl indole moiety as antitumor agents: Design, synthesis and evaluation” (Eur J Med Chem, 2018)

Experiments:
Mus musculus [1] = experiment: Toxicity in nude mouse xenografted with human HeLa cells assessed as change in mouse heart weight at 10 to 20 mg/kg, ip after 14 days; type: organism-based; conditions: in vivo, 336 h
HepG2 [2] = experiment: Cell cycle arrest in human HepG2 cells assessed as accumulation at S phase at 0.020 uM after 24 hrs by propidium iodide staining based flow cytometric analysis (reference value: 20.40%); type: functional
How it was run: (§1)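 HepG2 and HeLa cells were exposed to 0, 0.020, 0.040, 0.060, 0.080 or 0.10 µM for 6, 12 or 24 h. DNA content was stained with propidium iodide and analysed by flow cytometry to give the percentage of cells in G0/G1, S and G2/M phases; sub-G1 cells were also recorded.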

HeLa [3] = experiment: Antitumor activity against human HeLa cells xenografted in nude mouse assessed as tumor volume at 20 mg/kg, ip after 14 days (reference value: 2292.17 mm3); type: functional
HeLa [4] = experiment: Induction of apoptosis in human HeLa cells assessed as early apoptotic cells at 0.040 uM after 24 hrs by Annexin V-FITC/propidium iodide staining based flow cytometric analysis (reference value: 6.17%); type: functional
How it was run: (§2)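 HepG2 and HeLa cells were exposed to 0, 0.02, 0.040, 0.060, 0.080 and 0.10 µM for 6, 12 and 24 h. Cells were double-stained with Annexin V-FITC/PI and read by flow cytometry. Apoptotic rate was the percentage of FITC-positive cells, counting early plus late apoptotic.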

HepG2 [5] = experiment: Induction of apoptosis in human HepG2 cells assessed as early apoptotic cells at 0.060 uM after 24 hrs by Annexin V-FITC/propidium iodide staining based flow cytometric analysis (reference value: 2.31%); type: functional; how it was run: as §2
HeLa [6] = experiment: Induction of apoptosis in human HeLa cells assessed as late apoptotic cells at 0.040 uM after 24 hrs by Annexin V-FITC/propidium iodide staining based flow cytometric analysis (reference value: 4.98%); type: functional; how it was run: as §2
HepG2 [7] = experiment: Induction of apoptosis in human HepG2 cells assessed as early apoptotic cells at 0.020 uM after 24 hrs by Annexin V-FITC/propidium iodide staining based flow cytometric analysis (reference value: 2.31%); type: functional; how it was run: as §2
Mus musculus [8] = experiment: Toxicity in nude mouse xenografted with human HeLa cells assessed as body weight loss at 10 to 20 mg/kg, ip after 14 days; type: organism-based; conditions: in vivo, 336 h
Mus musculus [9] = experiment: Nephrotoxicity in nude mouse xenografted with human HeLa cells assessed as necrosis in kidney at 10 to 20 mg/kg, ip after 14 days by hematoxylin and eosin staining based microscopic analysis; type: toxicity, organism-based; conditions: in vivo, 336 h
HepG2 [10] = experiment: Cell cycle arrest in human HepG2 cells assessed as accumulation at G0/G1 phase at 0.080 uM after 24 hrs by propidium iodide staining based flow cytometric analysis (reference value: 55.63%); type: functional; how it was run: as §1
HeLa [11] = experiment: Antitumor activity against human HeLa cells xenografted in nude mouse assessed as tumor weight at 10 mg/kg, ip after 14 days (reference value: 1.54 g); type: functional
HeLa [12] = experiment: Induction of apoptosis in human HeLa cells assessed as early apoptotic cells at 0.020 uM after 24 hrs by Annexin V-FITC/propidium iodide staining based flow cytometric analysis (reference value: 6.17%); type: functional; how it was run: as §2
HeLa [13] = experiment: Induction of apoptosis in human HeLa cells assessed as late apoptotic cells at 0.10 uM after 24 hrs by Annexin V-FITC/propidium iodide staining based flow cytometric analysis (reference value: 4.98%); type: functional; how it was run: as §2
HeLa [14] = experiment: Induction of apoptosis in human HeLa cells assessed as necrotic cells at 0.10 uM after 24 hrs by Annexin V-FITC/propidium iodide staining based flow cytometric analysis (reference value: 0.242%); type: functional; how it was run: as §2
HepG2 [15] = experiment: Induction of apoptosis in human HepG2 cells assessed as viable cells at 0.10 uM after 24 hrs by Annexin V-FITC/propidium iodide staining based flow cytometric analysis (reference value: 94.5%); type: functional; conditions: HepG2, 24 h, read-out: Activity; how it was run: as §2
HeLa [16] = experiment: Induction of apoptosis in human HeLa cells assessed as early apoptotic cells at 0.10 uM after 24 hrs by Annexin V-FITC/propidium iodide staining based flow cytometric analysis (reference value: 6.17%); type: functional; how it was run: as §2
HepG2 [17] = experiment: Induction of apoptosis in human HepG2 cells assessed as necrotic cells at 0.040 uM after 24 hrs by Annexin V-FITC/propidium iodide staining based flow cytometric analysis (reference value: 0.270%); type: functional; how it was run: as §2
HeLa [18] = experiment: Induction of apoptosis in human HeLa cells assessed as early apoptotic cells at 0.060 uM after 24 hrs by Annexin V-FITC/propidium iodide staining based flow cytometric analysis (reference value: 6.17%); type: functional; how it was run: as §2
Mus musculus [19] = experiment: Hepatotoxicity in nude mouse xenografted with human HeLa cells assessed as morphological changes in liver cells at 10 to 20 mg/kg, ip after 14 days by hematoxylin and eosin staining based microscopic analysis; type: toxicity, organism-based; conditions: in vivo, 336 h
How it was run: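 HeLa xenograft nude mice with tumours near 100 mm³, randomised to four groups of 28 mice in total. Dosing was intraperitoneal: vehicle, CA-4 10 mg/kg, or test compound at 10 or 20 mg/kg, continued for 14 days. Heart, liver, kidney and spleen were then H&E-stained and examined for inflammatory infiltration, edema, necrosis and cell morphology.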

HepG2 [20] = experiment: Cell cycle arrest in human HepG2 cells assessed as accumulation at G0/G1 phase at 0.020 uM after 24 hrs by propidium iodide staining based flow cytometric analysis (reference value: 55.63%); type: functional; how it was run: as §1
HeLa [21] = experiment: Cell cycle arrest in human HeLa cells assessed as accumulation at G0/G1 phase at 0.080 uM after 24 hrs by propidium iodide staining based flow cytometric analysis (reference value: 66.26%); type: functional; how it was run: as §1
HeLa [22] = experiment: Cell cycle arrest in human HeLa cells assessed as accumulation at S phase at 0.020 uM after 24 hrs by propidium iodide staining based flow cytometric analysis (reference value: 17.46%); type: functional; how it was run: as §1
HepG2 [23] = experiment: Cell cycle arrest in human HepG2 cells assessed as accumulation at G2/M phase at 0.020 to 0.10 uM after 6 to 24 hrs by propidium iodide staining based flow cytometric analysis relative to control; type: functional; how it was run: as §1
HepG2 [24] = experiment: Cell cycle arrest in human HepG2 cells assessed as accumulation at G2/M phase at 0.080 uM after 24 hrs by propidium iodide staining based flow cytometric analysis (reference value: 20.17%); type: functional; how it was run: as §1
HeLa [25] = experiment: Cell cycle arrest in human HeLa cells assessed as accumulation at G2/M phase at 0.10 uM after 24 hrs by propidium iodide staining based flow cytometric analysis (reference value: 17.72%); type: functional; how it was run: as §1
HeLa [26] = experiment: Induction of apoptosis in human HeLa cells assessed as late apoptotic cells at 0.020 uM after 24 hrs by Annexin V-FITC/propidium iodide staining based flow cytometric analysis (reference value: 4.98%); type: functional; how it was run: as §2
HepG2 [27] = experiment: Induction of apoptosis in human HepG2 cells assessed as necrotic cells at 0.080 uM after 24 hrs by Annexin V-FITC/propidium iodide staining based flow cytometric analysis (reference value: 0.270%); type: functional; how it was run: as §2
HeLa [28] = experiment: Cell cycle arrest in human HeLa cells assessed as accumulation at S phase at 0.080 uM after 24 hrs by propidium iodide staining based flow cytometric analysis (reference value: 17.46%); type: functional; how it was run: as §1
HepG2 [29] = experiment: Induction of apoptosis in human HepG2 cells assessed as viable cells at 0.020 uM after 24 hrs by Annexin V-FITC/propidium iodide staining based flow cytometric analysis (reference value: 94.5%); type: functional; conditions: HepG2, 24 h, read-out: Activity; how it was run: as §2

With COc1cccc(C2=NN(C(=O)c3ccc(C)nc3)C(c3cn(C)c4ccc(OC)cc34)C2)c1 (centres undefined) as the compound, how does the Activity (Mus musculus [1]) read?
The Activity was “Non-Toxic”.

And the Activity (HepG2 [2])?
Its Activity is 19.81%.

And the Activity (HeLa [3])?
Its Activity is 881.93 mm3.

What about the Activity (HeLa [4]) of the same compound?
Its Activity is 11%.

And the Activity (HepG2 [5])?
Its Activity is 7.94%.

What about the Activity (HeLa [6]) of the same compound?
Its Activity is 3.95%.

And the Activity (HepG2 [7])?
The Activity was 3.18%.

And the Activity (Mus musculus [8])?
The Activity was “Non-Toxic”.

And the Activity (Mus musculus [9])?
Its Activity is “Non-Toxic”.

What about the Activity (HepG2 [10]) of the same compound?
The Activity was 7.81%.

What about the Activity (HeLa [11]) of the same compound?
The Activity was 0.91 g.

What about the Activity (HeLa [12]) of the same compound?
Its Activity is 3.24%.

And the Activity (HeLa [13])?
Its Activity is 8.26%.

And the Activity (HeLa [14])?
Its Activity is 0.76%.

And the viability at 0.1 µM (HepG2 [15])?
Its viability at 0.1 µM is 70.7%.

What about the Activity (HeLa [16]) of the same compound?
Its Activity is 32.8%.

And the Activity (HepG2 [17])?
Its Activity is 2.2%.

What about the Activity (HeLa [18]) of the same compound?
Its Activity is 26.1%.

And the Activity (Mus musculus [19])?
Its Activity is “Non-Toxic”.

What about the Activity (HepG2 [20]) of the same compound?
The Activity was 41.26%.

And the Activity (HeLa [21])?
The Activity was 5.36%.

What about the Activity (HeLa [22]) of the same compound?
The Activity was 9.62%.

What about the Activity (HepG2 [23]) of the same compound?
The Activity was over 60%.

What about the Activity (HepG2 [24]) of the same compound?
Its Activity is 50.73%.

And the Activity (HeLa [25])?
The Activity was 61.12%.

And the Activity (HeLa [26])?
The Activity was 7.98%.

What about the Activity (HepG2 [27]) of the same compound?
The Activity was 2.95%.

What about the Activity (HeLa [28]) of the same compound?
The Activity was 9.17%.

What about the viability at 0.02 µM (HepG2 [29]) of the same compound?
Its viability at 0.02 µM is 92.9%.
